Reference: ChEMBL document CHEMBL4619791, “3-Difluoroalkyl Quaternary Oxindoles Inhibit Macrophage Pyroptosis by Blocking Inflammasome Recruitment of Caspase-1” (ACS Med Chem Lett, 2020)
Active and inactive are the calls of the source. No cut-off for these calls is given here.

Legend:
Caspase-4 (Mus musculus) = target: T1, Caspase-4 (Mus musculus) (UniProt P70343); assay: Inhibition of pyroptosis-inducing caspase-11 in LPS-primed immortalized mouse […] cells assessed as cell death at 5 uM by LDH assay; type: cell-based; settings: J774.A1
T1 sequence (whole entry): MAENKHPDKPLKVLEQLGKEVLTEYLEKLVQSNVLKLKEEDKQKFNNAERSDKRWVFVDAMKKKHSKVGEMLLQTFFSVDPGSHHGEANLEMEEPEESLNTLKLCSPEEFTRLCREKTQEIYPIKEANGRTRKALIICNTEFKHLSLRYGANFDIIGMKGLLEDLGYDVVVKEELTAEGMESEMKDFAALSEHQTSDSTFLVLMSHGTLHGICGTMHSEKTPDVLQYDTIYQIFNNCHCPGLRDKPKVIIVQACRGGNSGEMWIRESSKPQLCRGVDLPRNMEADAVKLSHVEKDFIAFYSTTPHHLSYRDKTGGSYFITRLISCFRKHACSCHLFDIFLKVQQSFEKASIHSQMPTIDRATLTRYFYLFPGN
Method in brief: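 Cell death induced by cytoplasmic LPS in J774A.1 cells, measured by LDH release. Mean ± SEM, n ≥ 3.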

Caspase-8 (Mus musculus) = target: T2, Caspase-8 (Mus musculus) (UniProt O89110); assay: Inhibition of caspase-8 activity in LPS-primed immortalized mouse […] cells assessed as reduction in nigericin-induced caspase-8 cleavage at 5 uM by Western blot analysis; type: cell-based; settings: J774.A1
T2 sequence (whole entry): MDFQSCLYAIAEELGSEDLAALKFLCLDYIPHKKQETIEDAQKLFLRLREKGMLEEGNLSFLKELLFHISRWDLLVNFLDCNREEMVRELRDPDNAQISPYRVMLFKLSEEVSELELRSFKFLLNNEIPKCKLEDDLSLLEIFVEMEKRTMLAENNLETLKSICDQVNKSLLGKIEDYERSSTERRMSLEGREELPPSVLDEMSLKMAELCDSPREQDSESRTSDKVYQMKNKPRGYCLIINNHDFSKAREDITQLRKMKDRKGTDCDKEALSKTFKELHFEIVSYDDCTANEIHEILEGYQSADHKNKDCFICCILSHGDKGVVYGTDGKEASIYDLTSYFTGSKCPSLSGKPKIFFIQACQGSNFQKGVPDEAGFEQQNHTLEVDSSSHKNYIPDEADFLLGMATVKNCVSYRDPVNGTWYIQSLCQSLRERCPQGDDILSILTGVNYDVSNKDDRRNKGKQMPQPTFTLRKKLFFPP
Method in brief: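 Western blot of full-length and cleaved caspase-1 and caspase-8 in J774A.1 cells after nigericin, with tubulin as loading control. Bands quantified as bar graphs.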

Mus musculus = assay: Antiinflammatory activity against LPS-induced sepsis C57BL/6J mouse model assessed as reduction in alveolar exudate at 20 mg/kg, iv administered as single dose for 1 hr prior to LPS challenge and measured after 48 hrs by hematoxylin-eosin staining based inverted microscopy analysis; type: functional, organism-based
[1] = Toxicity in zebrafish embryo; set-up: species or system Danio rerio; settings: in vivo
Method in brief: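 Zebrafish embryos exposed to compound. EC100 is the concentration at which all treated embryos show early lethality, embryonic defects or developmental delay.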

BMDM [2] = assay: Inhibition of pyroptosis in LPS-primed C57BL/6 mouse primary BMDM assessed as reduction in nigericin-induced cell death by Alamar blue assay; type: functional, cell-based
Method in brief: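 Primary murine macrophages primed with LPS and stimulated with nigericin across a dose range. IL-1β release, LDH release and Alamar blue measured. Means ± SE, ≥3 experimental replicates.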

[3] = target: NACHT, LRR and PYD domains-containing protein 3 (Mus musculus) (UniProt Q8R4B8); assay: Activation of NLRP3 in LPS-primed C57BL/6 mouse primary BMDM transfected with eGFP-tagged ASC assessed as nigericin-induced ASC oligomerization by measuring speck formation at 5 uM by confocal microscopy
Method in brief: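 Primary macrophages transfected with an ASC-GFP plasmid, then given LPS and nigericin to induce ASC specks. Imaged by confocal microscopy.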

BMDM [4] = assay: Inhibition of pyroptosis in LPS-primed C57BL/6 mouse primary BMDM assessed as effect on nigericin-induced cell morphological changes at 5 uM by propidium iodide staining based confocal microscopy; type: functional
Method in brief: (§1)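 Primary BMDM and J774A.1 cells treated with LPS and nigericin. Swelling, bubble formation and propidium iodide uptake visualized by epifluorescence microscopy.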

J774.A1 = assay: Inhibition of pyroptosis cell death in LPS-primed immortalized mouse […] cells assessed as effect on nigericin-induced cell morphological changes by propidium iodide staining based confocal microscopy; type: functional; method in brief: as §1
BMDM [5] = assay: Induction of ROS generation in LPS-primed C57BL/6 mouse primary BMDM assessed as increase in nigericin-induced ROS level at 5 uM by DCFH-DA probe based FACS analysis; type: functional, cell-based
Method in brief: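 Nigericin-stimulated macrophages loaded with DCFH-DA; ROS read as a shift in fluorescence by flow cytometry.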

[6] = Lipid-water partition coefficient, logP of the compound; type: physicochemical

NACHT, LRR and PYD domains-containing protein 3 (Mus musculus), sequence (Q8R4B8 whole entry, the tested form may be a part): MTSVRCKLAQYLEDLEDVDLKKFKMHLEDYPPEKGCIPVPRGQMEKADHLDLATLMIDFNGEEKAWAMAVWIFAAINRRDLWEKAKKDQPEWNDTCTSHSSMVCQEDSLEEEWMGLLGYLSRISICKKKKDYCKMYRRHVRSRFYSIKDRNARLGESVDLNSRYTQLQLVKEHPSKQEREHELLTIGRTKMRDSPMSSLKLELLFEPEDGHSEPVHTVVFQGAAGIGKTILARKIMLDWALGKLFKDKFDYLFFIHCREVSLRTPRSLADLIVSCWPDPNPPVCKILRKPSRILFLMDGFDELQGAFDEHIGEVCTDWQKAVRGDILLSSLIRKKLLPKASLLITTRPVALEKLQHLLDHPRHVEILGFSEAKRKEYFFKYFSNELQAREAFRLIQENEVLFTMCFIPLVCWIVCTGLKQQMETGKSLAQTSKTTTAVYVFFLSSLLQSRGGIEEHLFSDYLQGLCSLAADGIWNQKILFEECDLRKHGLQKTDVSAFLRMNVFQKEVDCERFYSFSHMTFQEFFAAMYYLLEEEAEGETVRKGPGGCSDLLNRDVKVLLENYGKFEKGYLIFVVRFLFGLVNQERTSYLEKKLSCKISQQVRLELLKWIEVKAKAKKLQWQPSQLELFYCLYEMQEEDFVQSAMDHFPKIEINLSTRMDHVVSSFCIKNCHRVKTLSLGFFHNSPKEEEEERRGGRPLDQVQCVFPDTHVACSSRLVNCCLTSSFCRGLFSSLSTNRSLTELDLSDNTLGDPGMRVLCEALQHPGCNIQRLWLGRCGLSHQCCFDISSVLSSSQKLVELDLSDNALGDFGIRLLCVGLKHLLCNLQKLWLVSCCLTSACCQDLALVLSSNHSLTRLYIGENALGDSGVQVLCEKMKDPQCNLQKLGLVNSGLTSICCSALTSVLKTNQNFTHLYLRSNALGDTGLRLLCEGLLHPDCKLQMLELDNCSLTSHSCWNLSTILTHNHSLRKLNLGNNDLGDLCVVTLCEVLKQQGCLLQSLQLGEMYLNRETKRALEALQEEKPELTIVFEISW

Q: What does the source list for CCOC(CN1C(=O)C(NC(=O)Nc2ccc(C)cc2)(C(F)(F)C(=O)Nc2ccc(C)cc2)c2ccccc21)OCC (stereo not given)?
A: inhibition (Caspase-4 (Mus musculus)): Active; inhibition (Caspase-8 (Mus musculus)): inactive; Activity (Mus musculus): Active; EC100 [1]: > 50 µM; inhibition (BMDM [2]): Dose-dependent effect; Activity [3]: inactive; inhibition (BMDM [4]): Active; inhibition (J774.A1): Active; Activity (BMDM [5]): Active; logP [6]: 4.1
